Assay results taken from ChEMBL document CHEMBL3588789, “Synthesis and Pharmacokinetic Evaluation of Siderophore Biosynthesis Inhibitors for Mycobacterium tuberculosis” (J Med Chem, 2015).

Tests used:
Rattus norvegicus [1] = test: Oral bioavailability in Sprague-Dawley rat at 25 mg/kg by LC-MS/MS method; format: ADME, organism-based; details: in vivo
Method in brief: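 Crossover in the same 3 female Sprague-Dawley rats: 25 mg/kg by oral gavage, then after a 3-day washout 2.5 mg/kg iv bolus. Serial femoral plasma quantified by LC–MS/MS. AUCs by non-compartmental analysis. Absolute bioavailability calculated individually for each rat from its oral and iv data.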

[2] = (§1) Cmax in Sprague-Dawley rat at 25 mg/kg, po by LC-MS/MS method; format: ADME, organism-based; design: dose 25 mg/kg, route oral; details: Sprague-Dawley, in vivo
Method in brief: (§2)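 Female Sprague-Dawley rats (250–274 g), catheterised, 3 per compound, dosed by oral gavage at 25 mg/kg from a 10 mg/mL solution. Femoral-vein blood taken at 0, 15, 30, 45, 60, 120, 240 and 480 min into K2EDTA. Plasma protein-precipitated with an internal standard and quantified by LC–MS/MS against standards in rat plasma. Parameters by non-compartmental analysis.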

[3] = tested on: Mycobacterium tuberculosis; test: Antimicrobial activity against Mycobacterium tuberculosis H37Rv grown in GAS medium without ferric ammonium citrate at pH 6.6 incubated for 10 to 14 days by broth microdilution method; format: functional
[4] = AUC (0 to infinity) in Sprague-Dawley rat at 2.5 mg/kg, iv by LC-MS/MS method; format: ADME, organism-based; design: dose 2.5 mg/kg, route intravenous, time infinity; details: in vivo
Method in brief: (§3)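 Female Sprague-Dawley rats (250–274 g) with dual jugular/femoral vein catheters, 3 per compound, given a single 2.5 mg/kg bolus into the jugular catheter over 5 s, 3 days after oral dosing. Vehicle was 0.05% sodium carboxymethylcellulose or 25% hydroxypropyl-β-cyclodextrin in water. Femoral blood sampled at 0–480 min into K2EDTA. Plasma analysed by LC–MS/MS with an internal standard. Non-compartmental analysis.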

[5] = Inhibition of Mycobacterium tuberculosis MbtA expressed in Escherichia coli using [32P]PPi, ATP and salicylic acid incubated for 20 mins by liquid scintillation counting method; details: read-out: Ki(app)
[6] = Clearance in Sprague-Dawley rat at 2.5 mg/kg, iv by LC-MS/MS method; format: ADME, organism-based; details: in vivo; method in brief: as §3
[7] = Terminal half life in Sprague-Dawley rat at 2.5 mg/kg, iv by LC-MS/MS method; format: ADME, organism-based; details: in vivo, read-out: beta t1/2
Caco-2 [8] = test: (§4) Efflux ratio in human Caco2 cells after 30 to 120 mins by HPLC method; format: ADME, cell-based
Method in brief: (§5)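 Caco-2 cells (passage 50–70) grown 21 days on Transwell inserts, used only where TEER >300. Apical buffer pH 6.0, basolateral pH 7.4, 60 min preincubation. Compound dosed from a 20 mM DMSO stock with lucifer yellow on the donor side. Samples analysed by HPLC. Papp = (dQ/dt)/(A·C0) from cumulative sampling. Efflux ratio from B–A and A–B values.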

Caco-2 [9] = test: (§6) Apparent permeability from apical to basolateral side in human Caco2 cells after 30 to 120 mins by HPLC method; format: ADME, cell-based; method in brief: as §5
[10] = (§7) AUC (0 to infinity) in Sprague-Dawley rat at 25 mg/kg, po by LC-MS/MS method; format: ADME, organism-based; design: dose 25 mg/kg, time infinity, route oral; details: Sprague-Dawley, in vivo
Caco-2 [11] = test: (§8) Apparent permeability from basolateral to apical side in human Caco2 cells after 30 to 120 mins by HPLC method; format: ADME, cell-based; method in brief: as §5
[12] = Ratio of MIC for antimicrobial activity against Mycobacterium tuberculosis H37Rv to KI)app) for inhibition of Mycobacterium tuberculosis MbtA expressed in Escherichia coli
HepG2 = test: Cytotoxicity against human HepG2 cells assessed as reduction in cell viability incubated for 48 hrs by MTT assay; format: cell-based; details: hepg2, 48 h
Method in brief: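 HepG2 cells (2.5–5.0 × 10^4 per well) in EMEM with 10% FBS, in triplicate. Final compound concentrations 1–200 μM diluted from 20 mM DMSO stocks. Controls were 1% DMSO and 1% Triton X-100. Incubated 48 h at 37 °C under 5% CO2.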

Liver = test: Half life in mouse liver microsomes at 1 uM in presence of NADPH by LC-MS/MS method; format: ADME
Method in brief: (§9)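 Liver microsomes (rat, mouse or pooled human, 0.5 mg/mL) in 100 mM potassium phosphate pH 7.4 with 10 mM MgCl2 and 1.0 μM compound. Preincubated, then NADPH added (water for control). Incubated 60 min at 37 °C. Acetonitrile quench, centrifugation, supernatant analysed by LC–MS/MS.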

[13] = Cmax in BALB/c mouse; format: ADME, organism-based; details: in vivo
[14] = Stability in pH 1 buffer solutions assessed as compound degradation after 24 hrs at 37 degC; format: physicochemical; details: read-out: Drug degradation
Method in brief: (§10)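 Compound held at pH 1 or pH 12 for 24 h at 37 °C, with degradation measured.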

[15] = Solubility in water; format: physicochemical; details: buffer
[16] = Stability in pH 12 buffer solutions assessed as compound degradation after 24 hrs at 37 degC; format: physicochemical; details: read-out: Drug degradation; method in brief: as §10
Liver microsome [17] = test: Half life in rat liver microsomes at 1 uM in presence of NADPH by LC-MS/MS method; format: ADME; method in brief: as §9
Liver microsome [18] = test: Half life in human liver microsomes at 1 uM in presence of NADPH by LC-MS/MS method; format: ADME; method in brief: as §9
[19] = AUC in BALB/c mouse; format: ADME, organism-based; details: in vivo
[20] = Ratio of Cmax in Sprague-Dawley rat at 25 mg/kg, po to MIC for antimicrobial activity against Mycobacterium tuberculosis H37Rv; format: ADME, organism-based; details: in vivo
Method in brief: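 Female Sprague-Dawley rats (250–274 g, catheterised; 3 per compound) got a 25 mg/kg gavage dose from a 10 mg/mL solution. Plasma drawn 0–480 min was read by LC–MS/MS, and Cmax was taken by non-compartmental analysis. […] Cmax was divided by MIC.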

Rattus norvegicus [21] = test: as §1; format: ADME, organism-based; design: dose 25 mg/kg, route oral; details: in vivo, BLD = below limit of detection; method in brief: as §2
[22] = as §4; format: ADME, cell-based; details: caco-2; method in brief: as §5
[23] = as §6; format: ADME, cell-based; details: caco-2; method in brief: as §5
Rattus norvegicus [24] = test: as §7; format: ADME, organism-based; design: dose 25 mg/kg, time infinity, route oral; details: in vivo, BLD = below limit of detection
[25] = as §8; format: ADME, cell-based; details: caco-2; method in brief: as §5
Plasma [26] = test: Drug metabolism in Sprague-Dawley rat plasma assessed as 2',3'-O-Di-acetyl-5'-O-[N-(2-hydroxybenzoyl)sulfamoyl]-adenosine formation at 10 uM; format: ADME, cell-free
Plasma [27] = test: Drug metabolism in Sprague-Dawley rat plasma assessed as 5'-O-[N-(Salicyl)sulfamoyl]adenosine formation at 10 uM; format: ADME, cell-free

Structure (SMILES)	F (Rattus norvegicus [1])	Cmax [2]	MIC [3]	AUC(0-inf) [4]	Ki [5]	clearance [6]	half-life [7]	Papp (Caco-2 [9])	AUC(0-inf) [10]	Papp (Caco-2 [11])	Ratio [12]	CC50 (HepG2)	also measured
NNC(=O)c1ccncc1 [ISONIAZID]	65%	13500 ng/mL	–	–	–	–	–	–	–	–	–	–	–
CCN(CC)CC.O=C(NS(=O)(=O)NC[C@H]1O[C@@H](n2cnc3c(NC4CC4)nc(-c4ccccc4)nc32)[C@H](O)[C@@H]1O)c1ccccc1O	0.3%	100 ng/mL	6.25 µM	3070 ng·h/mL	0.76 nM	13.6 mL/min/kg	15.5 min	0.52 ×10⁻⁶ cm/s	66.7 ng·h/mL	1.8 ×10⁻⁶ cm/s	8224	–	Ratio (Caco-2 [8]): 3.45
CCN(CC)CC.Nc1ncnc2c1ncn2[C@@H]1O[C@H](COS(=O)(=O)NC(=O)c2ccccc2O)[C@@H](O)[C@H]1O	1.3%	400 ng/mL	0.39 µM	8650 ng·h/mL	–	4.9 mL/min/kg	11 min	1.23 ×10⁻⁶ cm/s	1100 ng·h/mL	0.96 ×10⁻⁶ cm/s	–	> 200000 nM	t1/2 (Liver): > 30 min; Cmax [13]: 1200 ng/mL; degraded at 24 h [14]: < 5%; solubility [15]: > 50 mg/mL; degraded at 24 h [16]: < 5%; Ratio (Caco-2 [8]): 0.78; t1/2 (Liver microsome [17]): > 30 min; t1/2 (Liver microsome [18]): > 30 min; AUC [19]: 977 ng·h/mL
CCN(CC)CC.Nc1ccc(C(=O)NS(=O)(=O)NC[C@H]2O[C@@H](n3cnc4c(N)ncnc43)[C@H](O)[C@@H]2O)c(O)c1	3.7%	90 ng/mL	3.12 µM	1050 ng·h/mL	8.9 nM	46.3 mL/min/kg	10.6 min	–	280 ng·h/mL	–	351	> 200000 nM	–
CCN(CC)CC.O=C(NS(=O)(=O)NC[C@H]1O[C@@H](n2cnc3c(NC4CC4)ncnc32)[C@H](O)[C@@H]1O)c1ccccc1O	1%	140 ng/mL	0.098 µM	3480 ng·h/mL	1.5 nM	9.6 mL/min/kg	15.1 min	–	302 ng·h/mL	–	65	–	–
CCN(CC)CC.Nc1nc(-c2ccccc2)nc2c1ncn2[C@@H]1O[C@H](CNS(=O)(=O)NC(=O)c2ccccc2O)[C@@H](O)[C@H]1F	0.8%	500 ng/mL	1.56 µM	33000 ng·h/mL	1.6 nM	1.3 mL/min/kg	121 min	–	2330 ng·h/mL	–	975	> 200000 nM	–
CCN(CC)CC.Nc1ncnc2c1ncn2[C@@H]1O[C@H](CNS(=O)(=O)NC(=O)c2ccccc2O)[C@@H](O)[C@H]1F	1.8%	460 ng/mL	0.19 µM	17400 ng·h/mL	1.7 nM	2.5 mL/min/kg	32.5 min	4.2 ×10⁻⁶ cm/s	3130 ng·h/mL	1.34 ×10⁻⁶ cm/s	112	> 200000 nM	Ratio (Caco-2 [8]): 0.32
CCN(CC)CC.Nc1ncnc2c1ncn2[C@@H]1O[C@H](CNS(=O)(=O)NC(=O)c2ccccc2O)C[C@H]1F	2%	560 ng/mL	0.78 µM	16000 ng·h/mL	3 nM	2.6 mL/min/kg	62 min	–	3300 ng·h/mL	–	260	–	–
CCN(CC)CC.Nc1ncnc2c1ncn2[C@@H]1O[C@H](CNS(=O)(=O)NC(=O)c2ccccc2O)[C@@H](O)[C@H]1O	3.5%	700 ng/mL	0.19 µM	5070 ng·h/mL	3.7 nM	8.4 mL/min/kg	10.6 min	1.23 ×10⁻⁶ cm/s	–	0.86 ×10⁻⁶ cm/s	51	> 200000 nM	Ratio [20]: 7
CC(=O)O[C@@H]1[C@H](OC(C)=O)[C@@H](COS(=O)(=O)NC(=O)c2ccccc2O)O[C@H]1n1cnc2c(N)ncnc21.CCN(CC)CC	–	–	–	–	–	–	–	–	–	–	–	–	Cmax (Rattus norvegicus [21]): BLD; efflux ratio [22]: 1.55; Papp A→B [23]: 0.62 ×10⁻⁶ cm/s; AUC (Rattus norvegicus [24]): BLD; Papp B→A [25]: 0.97 ×10⁻⁶ cm/s
CC(=O)Oc1ccccc1C(=O)NS(=O)(=O)OC[C@H]1O[C@@H](n2cnc3c(N)ncnc32)[C@H](OC(C)=O)[C@@H]1OC(C)=O.CCN(CC)CC	–	30 ng/mL	–	–	–	–	–	–	48.3 ng·h/mL	–	–	–	Drug metabolism (Plasma [26]): metabolite_detected; Drug metabolism (Plasma [27]): metabolite_detected
